Measurements published in ChEMBL document CHEMBL4257497, “Design, synthesis and biological evaluation of novel 1,3-diarylpyrazoles as cyclooxygenase inhibitors, antiplatelet and anticancer agents” (Medchemcomm, 2018).

How the values were obtained:
[1] = test system: Platelet; test: Antiplatelet activity in human platelet rich plasma assessed as inhibition of arachidonic acid-induced platelet aggregation at 100 uM preincubated for 5 mins followed by arachidonic acid addition measured for 3 mins by aggregometric analysis relative to control; type: functional
Method in brief: (§1)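 Citrated venous blood (3.2% citrate, 1:9) from healthy donors free of antiplatelet drugs for 10 days; PRP from 800 rpm 10 min spin, PPP from 1500 rpm 10 min; count set to 3.8 × 10^5 platelets […]. PRP stirred at 1100 rpm, 37 °C; compound in DMSO (1% carrier) 5 min before agonist (AA final 700 μM; collagen 5 μg ml−1). Turbidimetric read, triplicate; % inhibition versus DMSO-treated maximum aggregation.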

[2] = test system: Platelet; test: Antiplatelet activity in human platelet rich plasma assessed as inhibition of arachidonic acid-induced platelet aggregation preincubated for 5 mins followed by arachidonic acid addition measured for 3 mins by aggregometric analysis; type: functional, cell-based
[3] = test system: Platelet; test: Antiplatelet activity in human platelet rich plasma assessed as inhibition of collagen-induced platelet aggregation at 100 uM preincubated for 5 mins followed by arachidonic acid addition measured for 3 mins by aggregometric analysis relative to control; type: functional; method in brief: as §1
[4] = test system: MCF7; test: Cytotoxicity against human MCF7 cells after 72 hrs by SRB assay; type: functional, cell-based
Method in brief: (§2)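 Cells cultured in DMEM with 10% FBS, 1% non-essential amino acids, penicillin/streptomycin, 37 °C, 5% CO2. 2000–3000 cells per well seeded, grown 24 h, then exposed 72 h to compound (DMSO) at 40, 20, 10, 5, 2.5 μM. TCA fixation, 0.4% SRB stain, unbound dye washed off with 1% acetic acid, bound dye dissolved in 10 mM Tris base, absorbance 515 nm. IC50 against DMSO controls, triplicate.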

[5] = test system: HCT-116; test: Cytotoxicity against human HCT116 cells after 72 hrs by SRB assay; type: functional, cell-based; method in brief: as §2
[6] = biological target: T1, COX1 (Prostaglandin G/H synthase 1) (Ovis aries, UniProt P05979); test: Inhibition of sheep COX1 at 10 uM assessed as reduction in PGE2 formation using arachidonic acid as substrate by enzyme immunoassay relative to control; conditions: probe arachidonic acid
T1 sequence (P05979 whole entry): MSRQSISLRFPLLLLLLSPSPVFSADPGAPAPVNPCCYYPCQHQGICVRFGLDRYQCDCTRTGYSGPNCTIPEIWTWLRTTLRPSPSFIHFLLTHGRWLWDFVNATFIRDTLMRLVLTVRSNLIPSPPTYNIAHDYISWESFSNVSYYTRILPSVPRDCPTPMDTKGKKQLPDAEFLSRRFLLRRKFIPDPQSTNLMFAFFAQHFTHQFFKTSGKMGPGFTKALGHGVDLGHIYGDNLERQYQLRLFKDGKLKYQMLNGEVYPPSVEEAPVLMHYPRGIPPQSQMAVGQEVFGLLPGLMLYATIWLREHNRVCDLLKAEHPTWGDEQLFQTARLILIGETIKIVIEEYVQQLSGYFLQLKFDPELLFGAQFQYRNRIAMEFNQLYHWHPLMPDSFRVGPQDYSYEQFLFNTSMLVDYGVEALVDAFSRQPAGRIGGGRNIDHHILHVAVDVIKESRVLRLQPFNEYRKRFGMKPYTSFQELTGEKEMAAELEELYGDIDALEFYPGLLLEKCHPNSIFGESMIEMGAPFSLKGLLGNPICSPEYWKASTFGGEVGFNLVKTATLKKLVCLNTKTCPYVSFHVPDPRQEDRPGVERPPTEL
Method in brief: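 Recombinant ovine COX-1, test agent at 10 μM, arachidonic acid as substrate. PGE2 formed is measured by competitive EIA (PGE2–acetylcholinesterase tracer, monoclonal anti-PGE2, Ellman's reagent, absorbance 412 nm) and quantified from an 8-point PGE2 standard curve. Result given as % inhibition of enzyme activity.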

[7] = test system: Huh-7; test: Cytotoxicity against human HuH7 cells after 72 hrs by SRB assay; type: functional, cell-based; method in brief: as §2
[8] = Homo sapiens, HCT-116, 72 h, read-out: IC50
[9] = Homo sapiens, Huh-7, 72 h, read-out: IC50
[10] = Homo sapiens, MCF7, 72 h, read-out: IC50

Compound	inhibition at 100 µM [1] [%]	IC50 [2] [µM]	inhibition at 100 µM [3] [%]	IC50 ([4]; mcf7)	IC50 [5, 8] [µM]	inhibition at 10 µM [6] [%]	IC50 [7, 9] [µM]	IC50 ([7]; huh-7)	IC50 [4, 10] [µM]	IC50 ([5]; hct-116)
CC(=O)Oc1ccccc1C(=O)O [ASPIRIN]	100	7.7	100	–	–	–	–	–	–	–
O=C(/C=C/c1cn(-c2ccccc2)nc1-c1ccncc1)NCc1ccncc1	4.96	–	50.1	Not Active	19.9	5.82	32.6	–	–	–
O=C(/C=C/c1cn(-c2ccccc2)nc1-c1ccncc1)NCCCn1ccnc1	90.6	33.6	88.9	Not Active	18.5	12.6	6.8	–	–	–
Cc1nccn1CCNC(=O)/C=C/c1cn(-c2ccccc2)nc1-c1ccncc1	2.54	–	35	Not Active	12.6	16.9	21	–	–	–
CS(=O)(=O)c1ccc(-n2cc(/C=C/C(=O)NCc3ccncc3)c(-c3cccnc3)n2)cc1	6.2	–	40.9	Not Active	31.7	12.5	–	Not Active	–	–
CS(=O)(=O)c1ccc(-n2cc(/C=C/C(=O)NCCc3ccncc3)c(-c3cccnc3)n2)cc1	100	21.4	71.8	Not Active	19.8	7.95	38.7	–	–	–
O=C(/C=C/c1cn(-c2ccccc2)nc1-c1cccnc1)NCCc1ccccn1	3.68	–	21.9	–	14.2	3.21	18.9	–	24.9	–
O=C(/C=C/c1cn(-c2ccccc2)nc1-c1ccncc1)NCc1cccnc1	43.3	–	63.4	Not Active	14.6	13.7	–	Not Active	–	–
Cc1nccn1CCCNC(=O)/C=C/c1cn(-c2ccc(S(C)(=O)=O)cc2)nc1-c1cccnc1	19.5	–	11.1	Not Active	–	36.8	–	Not Active	–	Not Active
CS(=O)(=O)c1ccc(-n2cc(/C=C/C(=O)NCc3cccnc3)c(-c3cccnc3)n2)cc1	90	49.8	64.1	Not Active	–	13.1	–	Not Active	–	Not Active
O=C(/C=C/c1cn(-c2ccccc2)nc1-c1cccnc1)NCc1ccncc1	4.54	–	36.6	Not Active	–	11.6	24.4	–	–	Not Active
O=C(/C=C/c1cn(-c2ccccc2)nc1-c1cccnc1)NCc1ccccn1	0	–	56.5	–	24.5	11.3	18.5	–	27.8	–
CS(=O)(=O)c1ccc(-n2cc(/C=C/C(=O)NCCCn3ccnc3)c(-c3cccnc3)n2)cc1	82.4	–	52.6	Not Active	–	40.5	–	Not Active	–	Not Active
CS(=O)(=O)c1ccc(-n2cc(/C=C/C(=O)NCc3ccccn3)c(-c3cccnc3)n2)cc1	8.92	–	59.8	Not Active	27	10.7	24.7	–	–	–
O=C(/C=C/c1cn(-c2ccccc2)nc1-c1ccncc1)NCCc1ccccn1	100	32.8	41.9	–	–	13.1	27.3	–	12.2	Not Active
Cc1nccn1CCCNC(=O)/C=C/c1cn(-c2ccccc2)nc1-c1cccnc1	1.24	–	60.3	–	21.4	0.32	13.4	–	25.1	–
Cc1nccn1CCCNC(=O)/C=C/c1cn(-c2ccccc2)nc1-c1ccncc1	7.91	–	41.3	Not Active	10.8	5.41	21.1	–	–	–
O=C(/C=C/c1cn(-c2ccccc2)nc1-c1cccnc1)NCCc1cccnc1	0	–	76.6	–	16.9	0.45	8.1	–	30.8	–
O=C(/C=C/c1cn(-c2ccccc2)nc1-c1ccncc1)NCCc1cccnc1	93.7	29.1	86.9	–	14.6	9.37	–	Not Active	16.1	–
O=C(/C=C/c1cn(-c2ccccc2)nc1-c1cccnc1)NCCc1ccncc1	11.3	–	75.9	Not Active	26.7	10.2	14.5	–	–	–
O=C(/C=C/c1cn(-c2ccccc2)nc1-c1cccnc1)NCCCn1ccnc1	16.1	–	86.5	–	17.6	0.12	14.3	–	15.4	–
CS(=O)(=O)c1ccc(-n2cc(/C=C/C(=O)NCCc3ccccn3)c(-c3cccnc3)n2)cc1	90.7	10.1	78.7	–	–	54.6	–	Not Active	14.3	Not Active
O=C(/C=C/c1cn(-c2ccccc2)nc1-c1ccncc1)NCc1ccccn1	100	78.3	41.6	Not Active	20.4	5.96	14.7	–	–	–
O=C(/C=C/c1cn(-c2ccccc2)nc1-c1cccnc1)NCc1cccnc1	1.26	–	63.3	–	21.6	5.56	21	–	30.9	–
CS(=O)(=O)c1ccc(-n2cc(/C=C/C(=O)NCCc3cccnc3)c(-c3cccnc3)n2)cc1	14.6	–	70.3	Not Active	–	1.31	–	Not Active	–	Not Active
COc1ccc2c(c1)c(CC(=O)O)c(C)n2C(=O)c1ccc(Cl)cc1 [INDOMETHACIN]	–	–	–	–	–	69.5	–	–	–	–
O=c1[nH]cc(F)c(=O)[nH]1 [FLUOROURACIL]	–	–	–	–	–	–	–	–	1.4	–
Cc1nccn1CCNC(=O)/C=C/c1cn(-c2ccccc2)nc1-c1cccnc1	0	–	15.5	–	20	2.46	25.6	–	21.8	–
O=C(/C=C/c1cn(-c2ccccc2)nc1-c1ccncc1)NCCc1ccncc1	71.4	–	74.6	–	7.1	26.6	6.5	–	11	–
Cc1nccn1CCNC(=O)/C=C/c1cn(-c2ccc(S(C)(=O)=O)cc2)nc1-c1cccnc1	14.3	–	8.6	Not Active	–	29.6	–	Not Active	–	Not Active
